Experimental data reported in ChEMBL document CHEMBL3792373, “Anti-methicillin resistant Staphylococcus aureus activity, synergism with oxacillin and molecular docking studies of metronidazole-triazole hybrids” (Eur J Med Chem, 2016).
Converted amounts (≈) assume the structure as drawn.

Columns and labels:
Staphylococcus aureus [1] = test: Antimicrobial activity against methicillin-resistant Staphylococcus aureus isolate 27a after 24 hrs by agar plate dilution method; type: functional
Outline: (§1)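 Clinical MRSA isolates from axilla/nasal swabs, identified by mannitol salt agar, Gram stain and coagulase test. Agar plate dilution with compound series 0.03–128 µg/mL. Inoculum suspended in water to McFarland 0.5. Incubation 24 h at 37 °C. MIC read as the lowest level without white growth spots. Dilution series quality-controlled with S. aureus NCTC 6571.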

Staphylococcus aureus [2] = test: Antimicrobial activity against methicillin-resistant Staphylococcus aureus isolate 2a after 24 hrs by agar plate dilution method in presence of oxacillin (1:1); type: functional
Outline: (§2)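 Test compound and oxacillin mixed 1:1, each at 32 µg/mL in the mixture, then serially diluted into agar plates. Clinical MRSA isolates at McFarland 0.5 in water were spotted onto the plates and incubated 24 h at 37 °C. Growth was read as white spots. NCTC 6571 S. aureus served as the dilution-series control.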

Staphylococcus aureus [3] = test: Antimicrobial activity against methicillin-resistant Staphylococcus aureus isolate 1a after 24 hrs by agar plate dilution method; type: functional; outline: as §1
Staphylococcus aureus [4] = test: Bactericidal activity against methicillin-resistant Staphylococcus aureus isolate 1a assessed as reduction in colony counts at 32 ug/ml after 20 hrs by pour plate method in presence of oxacillin (1:1) (reference value: 12.73 +/- 0.223 log10CFU/ml); type: functional
Staphylococcus aureus [5] = test: Antimicrobial activity against methicillin-resistant Staphylococcus aureus isolate 25a after 24 hrs by agar plate dilution method; type: functional; outline: as §1
Staphylococcus aureus [6] = test: Antimicrobial activity against methicillin-resistant Staphylococcus aureus isolate 20a after 24 hrs by agar plate dilution method; type: functional; outline: as §1
Staphylococcus aureus [7] = test: Antimicrobial activity against methicillin-resistant Staphylococcus aureus isolate 3a after 24 hrs by agar plate dilution method; type: functional; outline: as §1
Staphylococcus aureus [8] = test: Antimicrobial activity against methicillin-resistant Staphylococcus aureus isolate 26a after 24 hrs by agar plate dilution method in presence of oxacillin (1:1); type: functional; outline: as §2
Staphylococcus aureus [9] = test: Antimicrobial activity against methicillin-resistant Staphylococcus aureus isolate 29a after 24 hrs by agar plate dilution method in presence of oxacillin (1:1); type: functional; outline: as §2
Staphylococcus aureus [10] = test: Antimicrobial activity against methicillin-resistant Staphylococcus aureus isolate 20a after 24 hrs by agar plate dilution method in presence of oxacillin (1:1); type: functional; outline: as §2
Staphylococcus aureus [11] = test: Antimicrobial activity against methicillin-resistant Staphylococcus aureus isolate 21a after 24 hrs by agar plate dilution method in presence of oxacillin (1:1); type: functional; outline: as §2
Staphylococcus aureus [12] = test: Bactericidal activity against methicillin-resistant Staphylococcus aureus isolate 1a assessed as reduction in colony counts at 32 ug/ml after 12 hrs by pour plate method in presence of oxacillin (1:1) (reference value: 10.12 +/- 0.428 log10CFU/ml); type: functional
Staphylococcus aureus [13] = test: Antimicrobial activity against methicillin-resistant Staphylococcus aureus isolate 16a after 24 hrs by agar plate dilution method; type: functional; outline: as §1
Staphylococcus aureus [14] = test: Antimicrobial activity against methicillin-resistant Staphylococcus aureus isolate 30a after 24 hrs by agar plate dilution method; type: functional; outline: as §1
Staphylococcus aureus [15] = test: Antimicrobial activity against methicillin-resistant Staphylococcus aureus isolate 6a after 24 hrs by agar plate dilution method; type: functional
Outline: (§3)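 Clinical MRSA isolates, from axilla/nasal swabs and identified by mannitol salt agar, Gram stain and coagulase test. […] Inoculum adjusted to McFarland 0.5 in water. Plates incubated 24 h at 37 °C and scored for growth spots. Dilution series quality-controlled with S. aureus NCTC 6571. Combination lines used a 1:1 mixture with oxacillin.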

Staphylococcus aureus [16] = test: Antimicrobial activity against methicillin-resistant Staphylococcus aureus isolate 4a after 24 hrs by agar plate dilution method in presence of oxacillin (1:1); type: functional; outline: as §2
Staphylococcus aureus [17] = test: Antimicrobial activity against methicillin-resistant Staphylococcus aureus isolate 17a after 24 hrs by agar plate dilution method; type: functional; outline: as §1
Staphylococcus aureus [18] = test: Antimicrobial activity against methicillin-resistant Staphylococcus aureus isolate 22a after 24 hrs by agar plate dilution method in presence of oxacillin (1:1); type: functional; outline: as §2
Staphylococcus aureus [19] = test: Antimicrobial activity against methicillin-resistant Staphylococcus aureus isolate 10a after 24 hrs by agar plate dilution method; type: functional; outline: as §1
Staphylococcus aureus [20] = test: Antimicrobial activity against methicillin-resistant Staphylococcus aureus isolate 30a after 24 hrs by agar plate dilution method in presence of oxacillin (1:1); type: functional; outline: as §2
Staphylococcus aureus [21] = test: Bactericidal activity against methicillin-resistant Staphylococcus aureus isolate 1a assessed as reduction in colony counts at 32 ug/ml after 24 hrs by pour plate method (reference value: 12.64 +/- 0.224 log10CFU/ml); type: functional
Staphylococcus aureus [22] = test: Antimicrobial activity against methicillin-resistant Staphylococcus aureus isolate 7a after 24 hrs by agar plate dilution method in presence of oxacillin (1:1); type: functional; outline: as §3
Staphylococcus aureus [23] = test: Bactericidal activity against methicillin-resistant Staphylococcus aureus isolate 1a assessed as reduction in colony counts at 32 ug/ml after 4 hrs by pour plate method in presence of oxacillin (1:1) (reference value: 6.14 +/- 0.456 log10CFU/ml); type: functional
Staphylococcus aureus [24] = test: Antimicrobial activity against methicillin-resistant Staphylococcus aureus isolate 13a after 24 hrs by agar plate dilution method in presence of oxacillin (1:1); type: functional; outline: as §2
Staphylococcus aureus [25] = test: Antimicrobial activity against methicillin-resistant Staphylococcus aureus isolate 14a after 24 hrs by agar plate dilution method in presence of oxacillin (1:1); type: functional; outline: as §2
Staphylococcus aureus [26] = test: Bactericidal activity against methicillin-resistant Staphylococcus aureus isolate 1a assessed as reduction in colony counts at 32 ug/ml after 24 hrs by pour plate method in presence of oxacillin (1:1) (reference value: 12.64 +/- 0.224 log10CFU/ml); type: functional
Staphylococcus aureus [27] = test: Antimicrobial activity against methicillin-resistant Staphylococcus aureus isolate 12a after 24 hrs by agar plate dilution method in presence of oxacillin (1:1); type: functional; outline: as §2
Staphylococcus aureus [28] = test: Antimicrobial activity against methicillin-resistant Staphylococcus aureus isolate 19a after 24 hrs by agar plate dilution method in presence of oxacillin (1:1); type: functional; outline: as §2
Staphylococcus aureus [29] = test: Antimicrobial activity against methicillin-resistant Staphylococcus aureus isolate 13a after 24 hrs by agar plate dilution method; type: functional; outline: as §1
Staphylococcus aureus [30] = test: Antimicrobial activity against methicillin-resistant Staphylococcus aureus isolate 10a after 24 hrs by agar plate dilution method in presence of oxacillin (1:1); type: functional; outline: as §2
Staphylococcus aureus [31] = test: Antimicrobial activity against methicillin-resistant Staphylococcus aureus isolate 11a after 24 hrs by agar plate dilution method in presence of oxacillin (1:1); type: functional; outline: as §2
[32] = Cytotoxicity against human THP1 cells upto 50 uM treated 3 times per week for 14 days by MTT assay; type: cell-based; conditions: thp-1, 336 h
Staphylococcus aureus [33] = test: Antimicrobial activity against methicillin-resistant Staphylococcus aureus isolate 8a after 24 hrs by agar plate dilution method in presence of oxacillin (1:1); type: functional; outline: as §3
Staphylococcus aureus [34] = test: Antimicrobial activity against methicillin-resistant Staphylococcus aureus isolate 6a after 24 hrs by agar plate dilution method in presence of oxacillin (1:1); type: functional; outline: as §3

**Q.** What does the source list for `Cc1ncc([N+](=O)[O-])n1CCn1cc(COc2c(Cl)cccc2Cl)nn1`?
**A.** MIC (Staphylococcus aureus [1]): 64 µg/mL (≈ 161 µM); MIC (Staphylococcus aureus [2]): 1 µg/mL; MIC (Staphylococcus aureus [3]): 4 µg/mL (≈ 10.1 µM); Activity (Staphylococcus aureus [4]): 5.26 log10CFU/ml; MIC (Staphylococcus aureus [5]): 64 µg/mL (≈ 161 µM); MIC (Staphylococcus aureus [6]): > 128 µg/mL; MIC (Staphylococcus aureus [7]): 4 µg/mL (≈ 10.1 µM); MIC (Staphylococcus aureus [8]): 4 µg/mL; MIC (Staphylococcus aureus [9]): 4 µg/mL; MIC (Staphylococcus aureus [10]): 2 µg/mL; MIC (Staphylococcus aureus [11]): 1 µg/mL; Activity (Staphylococcus aureus [12]): 5.91 log10CFU/ml; MIC (Staphylococcus aureus [13]): 32 µg/mL (≈ 80.6 µM); MIC (Staphylococcus aureus [14]): 64 µg/mL (≈ 161 µM); MIC (Staphylococcus aureus [15]): 4 µg/mL (≈ 10.1 µM); MIC (Staphylococcus aureus [16]): 2 µg/mL; MIC (Staphylococcus aureus [17]): 32 µg/mL (≈ 80.6 µM); MIC (Staphylococcus aureus [18]): 4 µg/mL; MIC (Staphylococcus aureus [19]): > 128 µg/mL; MIC (Staphylococcus aureus [20]): 8 µg/mL; Activity (Staphylococcus aureus [21]): 5.84 log10CFU/ml; MIC (Staphylococcus aureus [22]): 1 µg/mL; Activity (Staphylococcus aureus [23]): 5.5 log10CFU/ml; MIC (Staphylococcus aureus [24]): 4 µg/mL; MIC (Staphylococcus aureus [25]): 4 µg/mL; Activity (Staphylococcus aureus [26]): 5.6 log10CFU/ml; MIC (Staphylococcus aureus [27]): 2 µg/mL; MIC (Staphylococcus aureus [28]): 2 µg/mL; MIC (Staphylococcus aureus [29]): 64 µg/mL (≈ 161 µM); MIC (Staphylococcus aureus [30]): 2 µg/mL; MIC (Staphylococcus aureus [31]): 1 µg/mL; Activity [32]: Non-toxic; MIC (Staphylococcus aureus [33]): 1 µg/mL; MIC (Staphylococcus aureus [34]): 1 µg/mL
